Laboratory results taken from ChEMBL document CHEMBL2176877, “Inhibition of NF-κB-dependent cytokine and inducible nitric oxide synthesis by the macrocyclic ellagitannin oenothein B in TLR-stimulated RAW 264.7 macrophages” (J Nat Prod, 2012).
Calls of active or inactive are those of the source. No cut-off for these calls is given here.

Key:
RAW264.7 [1] = assay: Reduction of IL-6 mRNA expression in LPS-stimulated mouse RAW264.7 cells by RT-PCR analysis; format: functional, cell-based
How it was run: (§1)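 IL-1beta, IL-6 and TNF-alpha mRNA from RAW 264.7 cells quantified by real-time RT-PCR using intron- or exon−exon boundary spanning primers. Results given as mean normalized expression; IL-6 and TNF-alpha levels normalized to 1000 copies of beta-actin.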

RAW264.7 [2] = assay: Cytotoxicity against mouse RAW264.7 cells assessed as reduction in membrane integrity by MTT assay; format: cell-based; conditions: in the assay text read “trypan blue exclusion assay” for “MTT assay”
How it was run: (§2)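 RAW 264.7 cells exposed to compound at 20−60 μg/mL over the course of the experimental procedures. Viability checked by trypan blue exclusion (membrane integrity) and by MTT test (cellular metabolism/mitochondrial respiration).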

RAW264.7 [3] = assay: Cytotoxicity against LPS-stimulated mouse RAW264.7 cells assessed as decrease in total mRNA transcription after 24 hrs by RT-PCR analysis; format: cell-based; conditions: raw264.7, 24 h
How it was run: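 LPS-stimulated RAW 264.7 macrophages co-incubated with test compound at 20−60 μg/mL for 24 h. iNOS mRNA (775 bp) and beta-actin mRNA (513 bp) analysed by semiquantitative competitive RT-PCR, with actin mRNA used to judge any generalized fall in transcription. One representative of three experiments.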

RAW264.7 [4] = assay: Cytotoxicity against mouse RAW264.7 cells assessed as reduction in mitochondrial respiration by MTT assay; format: cell-based; how it was run: as §2
RAW264.7 [5] = assay: Reduction of iNOS mRNA expression in LPS-stimulated mouse RAW264.7 cells after 24 hrs by RT-PCR analysis; format: functional, cell-based
How it was run: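 LPS-stimulated macrophages given compound at 20−60 μg/mL for 24 h. iNOS mRNA (775 bp) measured by semiquantitative competitive RT-PCR against beta-actin mRNA (513 bp). One representative of three experiments.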

[6] = target: Transcription factor p65 (Mus musculus) (UniProt Q04207); assay: Inhibition of NFkappa-B p65 subunit nuclear translocation in LPS-stimulated mouse RAW264.7 cells preincubated for 30mins before LPS treatment by Western blot analysis; format: cell-based
Sequence of Transcription factor p65 (Mus musculus) (Q04207 whole entry): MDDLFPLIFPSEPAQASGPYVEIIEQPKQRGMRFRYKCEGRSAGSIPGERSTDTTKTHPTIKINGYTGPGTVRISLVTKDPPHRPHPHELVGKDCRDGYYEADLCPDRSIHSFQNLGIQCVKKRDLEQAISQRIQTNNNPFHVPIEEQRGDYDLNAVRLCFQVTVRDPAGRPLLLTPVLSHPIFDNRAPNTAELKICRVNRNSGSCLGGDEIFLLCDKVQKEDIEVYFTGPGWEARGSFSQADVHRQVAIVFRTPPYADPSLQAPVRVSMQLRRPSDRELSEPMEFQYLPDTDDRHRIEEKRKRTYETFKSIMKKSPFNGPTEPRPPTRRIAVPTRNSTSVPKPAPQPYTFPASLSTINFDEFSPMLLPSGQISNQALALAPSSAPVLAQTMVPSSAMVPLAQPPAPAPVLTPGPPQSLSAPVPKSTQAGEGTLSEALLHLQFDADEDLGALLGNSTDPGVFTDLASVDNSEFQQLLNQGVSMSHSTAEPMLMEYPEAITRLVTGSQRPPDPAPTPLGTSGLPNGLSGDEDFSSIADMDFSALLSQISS
How it was run: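 Macrophages pre-incubated with compound at 20−60 μg/mL for 30 min, then stimulated with LPS for 20 min. Nuclear extracts immunoblotted against NF-κB p65, detected as a 65 kD band.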

RAW264.7 [7] = assay: Inhibition of LPS-induced NO production in mouse RAW264.7 cells assessed as reduction in nitrite level within 24 hrs by Griess reagent method; format: functional, cell-based; conditions: for IC50: RAW264.7, 24 h
RAW264.7 [8] = assay: Reduction of IL-1beta mRNA expression in LPS-stimulated mouse RAW264.7 cells by RT-PCR analysis; format: functional, cell-based; how it was run: as §1
RAW264.7 [9] = assay: Inhibition of LPS-induced NO production in mouse RAW264.7 cells assessed as reduction in nitrite level after 24 hrs by Griess reagent method in presence of TLR2 agonist pam2CSK4; format: functional, cell-based
RAW264.7 [10] = assay: Inhibition of LPS-induced NO production in mouse RAW264.7 cells assessed as reduction in nitrite level after 48 hrs by Griess reagent method in presence of TLR2 agonist pam2CSK4; format: functional, cell-based
How it was run: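 Cells stimulated through TLR2 with Pam2CSK4 (500 ng/mL) and incubated with compound at 30−60 μg/mL for 48 h. Nitrite read-out by Griess reaction.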

RAW264.7 [11] = assay: Reduction of TNFalpha mRNA expression in LPS-stimulated mouse RAW264.7 cells by RT-PCR analysis; format: functional, cell-based; how it was run: as §1
RAW264.7 [12] = assay: Inhibition of LPS-induced NO production in mouse RAW264.7 cells assessed as reduction in nitrite level at 60 ug/ml after 24 hrs by Griess reagent method; format: functional; conditions: RAW264.7, 24 h
RAW264.7 [13] = assay: Inhibition of LPS-induced NO production in mouse RAW264.7 cells assessed as reduction in nitrite level at 20 ug/ml after 24 hrs by Griess reagent method; format: functional; conditions: RAW264.7, 24 h
[14] = target: T1, Nitric oxide synthase, inducible (Mus musculus) (UniProt P29477); assay: Inhibition of iNOS in mouse RAW264.7 cells at 60 ug/ml; format: cell-based
T1 sequence (whole entry): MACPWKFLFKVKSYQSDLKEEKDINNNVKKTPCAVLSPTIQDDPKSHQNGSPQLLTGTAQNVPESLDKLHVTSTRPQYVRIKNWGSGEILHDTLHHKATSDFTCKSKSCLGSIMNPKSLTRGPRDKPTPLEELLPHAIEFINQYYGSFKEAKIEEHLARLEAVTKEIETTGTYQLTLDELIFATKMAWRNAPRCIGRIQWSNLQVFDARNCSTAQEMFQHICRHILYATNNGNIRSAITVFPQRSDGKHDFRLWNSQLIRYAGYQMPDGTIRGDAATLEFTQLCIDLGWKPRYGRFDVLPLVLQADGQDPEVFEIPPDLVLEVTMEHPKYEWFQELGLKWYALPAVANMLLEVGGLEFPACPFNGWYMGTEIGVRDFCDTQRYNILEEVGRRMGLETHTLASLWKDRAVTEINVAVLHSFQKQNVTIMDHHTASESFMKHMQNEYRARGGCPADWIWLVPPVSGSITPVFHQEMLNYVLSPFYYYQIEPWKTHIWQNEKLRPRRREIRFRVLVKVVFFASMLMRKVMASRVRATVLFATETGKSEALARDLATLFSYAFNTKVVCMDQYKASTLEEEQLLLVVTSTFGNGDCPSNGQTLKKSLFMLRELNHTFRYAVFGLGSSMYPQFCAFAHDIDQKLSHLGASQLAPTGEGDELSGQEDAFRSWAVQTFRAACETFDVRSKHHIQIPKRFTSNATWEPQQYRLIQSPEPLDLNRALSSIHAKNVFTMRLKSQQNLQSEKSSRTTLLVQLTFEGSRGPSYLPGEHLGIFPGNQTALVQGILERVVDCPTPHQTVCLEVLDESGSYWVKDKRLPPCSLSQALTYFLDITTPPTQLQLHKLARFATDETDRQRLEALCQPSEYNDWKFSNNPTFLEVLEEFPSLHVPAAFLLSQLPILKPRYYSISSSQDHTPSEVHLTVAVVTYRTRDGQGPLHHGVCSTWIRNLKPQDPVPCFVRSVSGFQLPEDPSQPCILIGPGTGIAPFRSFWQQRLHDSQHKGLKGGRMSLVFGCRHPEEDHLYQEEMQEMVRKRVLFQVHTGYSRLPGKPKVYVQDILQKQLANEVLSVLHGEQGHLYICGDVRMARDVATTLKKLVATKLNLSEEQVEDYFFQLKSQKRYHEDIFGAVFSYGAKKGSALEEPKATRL
How it was run: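 Cytosolic iNOS enzymatic activity assayed with compound at 60 μg/mL final concentration, compared with incubations lacking compound. L-NAME (300 μM) and W1400 (50 μg/mL) served as reference inhibitors.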

RAW264.7 [15] = assay: Cytotoxicity against mouse RAW264.7 cells assessed as reduction in cellular metabolism by MTT assay; format: ADME, cell-based; how it was run: as §2
RAW264.7 [16] = assay: Inhibition of LPS-induced NO production in mouse RAW264.7 cells assessed as reduction in nitrite level at 30 ug/ml after 24 hrs by Griess reagent method; format: functional; conditions: RAW264.7, 24 h
[17] = target: T2, Nuclear factor NF-kappa-B p105 subunit (Mus musculus) (UniProt P25799); assay: Inhibition of binding of NFkappa-B p50 subunit to biotinylated consensus sequence in nuclear extract of LPS-stimulated mouse RAW264.7 cells after 1 hr by; format: cell-based
T2 sequence (whole entry): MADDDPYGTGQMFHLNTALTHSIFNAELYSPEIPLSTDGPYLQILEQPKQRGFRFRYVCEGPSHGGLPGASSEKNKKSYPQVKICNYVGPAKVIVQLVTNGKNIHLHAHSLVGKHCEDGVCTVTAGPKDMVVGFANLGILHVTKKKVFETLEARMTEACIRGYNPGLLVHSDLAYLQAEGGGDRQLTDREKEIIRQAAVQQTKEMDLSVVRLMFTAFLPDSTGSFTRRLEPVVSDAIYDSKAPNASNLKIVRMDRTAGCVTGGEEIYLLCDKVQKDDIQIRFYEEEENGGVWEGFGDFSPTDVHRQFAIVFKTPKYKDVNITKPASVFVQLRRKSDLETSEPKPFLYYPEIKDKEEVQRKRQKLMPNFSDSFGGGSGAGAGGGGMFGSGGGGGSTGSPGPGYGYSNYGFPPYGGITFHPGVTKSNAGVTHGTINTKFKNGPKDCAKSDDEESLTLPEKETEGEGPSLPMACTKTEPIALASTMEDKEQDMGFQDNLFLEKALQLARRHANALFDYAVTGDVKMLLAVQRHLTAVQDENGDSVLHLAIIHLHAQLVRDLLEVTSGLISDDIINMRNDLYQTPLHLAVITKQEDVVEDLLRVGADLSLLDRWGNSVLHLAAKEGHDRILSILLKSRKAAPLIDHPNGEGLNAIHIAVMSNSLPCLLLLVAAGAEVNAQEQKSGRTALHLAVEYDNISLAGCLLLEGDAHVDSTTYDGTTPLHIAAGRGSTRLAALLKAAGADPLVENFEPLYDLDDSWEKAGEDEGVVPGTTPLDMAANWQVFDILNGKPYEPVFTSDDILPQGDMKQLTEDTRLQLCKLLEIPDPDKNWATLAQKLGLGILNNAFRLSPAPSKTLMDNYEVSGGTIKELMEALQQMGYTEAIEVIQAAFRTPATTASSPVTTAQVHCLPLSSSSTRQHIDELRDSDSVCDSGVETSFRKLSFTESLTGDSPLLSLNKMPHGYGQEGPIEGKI
How it was run: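 RAW 264.7 cells (1 × 10^6) seeded in six-well plates, with LPS and compound added together for 1 h. Nuclear extracts prepared and binding of NF-κB p50 to a biotinylated consensus sequence read as relative light units.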

RAW264.7 [18] = assay: Inhibition of LPS-induced NO production in mouse RAW264.7 cells assessed as reduction in nitrite level after 24 hrs by Griess reagent method in presence of IFN-gamma; format: functional, cell-based
How it was run: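 Stimulation of the JAK-STAT pathway in RAW 264.7 cells with interferon-gamma at 100 U/mL in the presence of compound. Inducible NO synthesis measured as medium nitrite by Griess reaction.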

RAW264.7 [19] = assay: Reduction of iNOS expression in LPS-stimulated mouse RAW264.7 cells after 24 hrs by Western blot analysis; format: functional, cell-based
How it was run: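 Cells treated with LPS and compound at 10−60 μg/mL for 24 h. Lysates immunoblotted with rabbit polyclonal anti-iNOS, detecting a 130 kD band matched to purified iNOS. Beta-actin (43 kD) used as loading control.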

RAW264.7 [20] = assay: Inhibition of LPS-induced NO production in mouse RAW264.7 cells assessed as reduction in nitrite level after 24 hrs by Griess reagent method in presence of TLR4 agonist Kdo2
RAW264.7 [21] = assay: Inhibition of LPS-induced NO production in mouse RAW264.7 cells assessed as reduction in nitrite level after 24 hrs by Griess reagent method in presence of TLR4 agonist Kdo2; format: functional, cell-based
How it was run: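 TLR4 activation of RAW 264.7 cells with Kdo2-lipid A at 500 ng/mL, together with compound at 30−60 μg/mL for 24 h. Nitrite in the culture medium determined by Griess reaction.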

[22] = target: T1, Nitric oxide synthase, inducible (Mus musculus); conditions: RAW264.7, 300 uM
[23] = target: T1, Nitric oxide synthase, inducible (Mus musculus); assay: Inhibition of iNOS in mouse RAW264.7 cells at 50 ug/ml; format: cell-based

SMILES: O=C(O[C@H]1[C@@H]2OC(=O)c3cc(O)c(O)c(O)c3-c3c4cc(c(O)c3O)Oc3c(cc(O)c(O)c3O)C(=O)O[C@H]3C(O)O[C@@H]5COC(=O)c6cc(O)c(O)c(O)c6-c6c(cc(c(O)c6O)Oc6c(cc(O)c(O)c6O)C(=O)O[C@H]1C(O)O[C@@H]2COC4=O)C(=O)O[C@H]5[C@@H]3OC(=O)c1cc(O)c(O)c(O)c1)c1cc(O)c(O)c(O)c1 (stereo not given in full) [OENOTHEIN B]
- Activity (RAW264.7 [1]): Active
- Activity (RAW264.7 [2]): Non-toxic
- Activity (RAW264.7 [3]): Non-toxic
- Activity (RAW264.7 [4]): Non-toxic
- Activity (RAW264.7 [5]): Dose-dependent effect
- inhibition [6]: Dose-dependent effect
- inhibition (RAW264.7 [7]): Dose-dependent effect
- IC50 (RAW264.7 [7]): 17.7 µM
- Activity (RAW264.7 [8]): Active
- inhibition (RAW264.7 [9]): Dose-dependent effect
- inhibition (RAW264.7 [10]): Dose-dependent effect
- Activity (RAW264.7 [11]): Active
- inhibition at 60 µg/mL (RAW264.7 [12]): 87.9%
- inhibition at 20 µg/mL (RAW264.7 [13]): 34.8%
- inhibition [14]: inactive
- Activity (RAW264.7 [15]): Non-toxic
- inhibition at 30 µg/mL (RAW264.7 [16]): 64.6%
- inhibition [17]: Active
- inhibition (RAW264.7 [18]): inactive
- Activity (RAW264.7 [19]): Dose-dependent effect
- inhibition (RAW264.7 [20]): Dose-dependent effect
- inhibition (RAW264.7 [21]): Dose-dependent effect

SMILES: COC(=O)[C@@H](N)CCCNC(=N)N[N+](=O)[O-]
- inhibition [22]: > 70%

SMILES: CC(=N)NCc1cccc(CN)c1
- inhibition [23]: > 70%

SMILES: O=C(O)c1cc(O)c(O)c(O)c1 [GALLIC ACID]
- IC50 (RAW264.7 [7]): 632 µM
